What all share (assay type): functional
For assay [1], the system named is Streptococcus pyogenes. In words: Minimum inhibitory concentration was evaluated in vitro against Streptococcus pyogenes C 203. In outline: (§1)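 Standard microtitration broth assay against a panel of 10 Gram-positive and Gram-negative organisms. MIC read in µg/mL and averaged over multiple experiments.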
The test system of the next assay is Pseudomonas aeruginosa. Put plainly: Minimum inhibitory concentration was evaluated in vitro against Pseudomonas aeruginosa UI-18. The procedure, abridged:
as §1

In assay [2] the test system is Streptococcus pyogenes. In words: Compounds were evaluated in vivo for antibacterial activity for mouse protection against Streptococcus pyogenes C 203 after oral administration. The following applies: for ED50: Streptococcus pyogenes, C 203, po, read-out: PD50.
The subject of the next assay is Klebsiella pneumoniae. In words: Minimum inhibitory concentration was evaluated in vitro against Klebsiella pneumoniae MGH2. In outline: as §1
Assay [3] concerns Staphylococcus aureus. Put plainly: Minimum inhibitory concentration was evaluated in vitro against Staphylococcus aureus H 228. The procedure, abridged: as §1
A further assay deals with Enterococcus faecalis. Put plainly: Minimum inhibitory concentration was evaluated in vitro against Enterococcus faecalis MGH-2. In outline:
as §1

The subject of a further assay is Enterobacter cloacae. Put plainly: Minimum inhibitory concentration in vitro against Enterobacter cloacae MA 2646.
A further assay deals with Escherichia coli. Put plainly: Antibacterial activity in vitro against Escherichia coli Vogel. In outline: as §1
The test system of a further assay is Streptococcus pneumoniae. In words: Minimum inhibitory concentration was evaluated in vitro against Streptococcus pneumoniae SV-1. In outline:
as §1

A further assay relates to Providencia rettgeri. Put plainly: Minimum inhibitory concentration was evaluated in vitro against Providencia rettgeri M1771. The procedure, abridged: as §1
The subject of assay [4] is Staphylococcus aureus. Put plainly: Minimum inhibitory concentration was evaluated in vitro against Staphylococcus aureus UC 76. In outline:
as §1

Assay [5] deals with Streptococcus pyogenes. In words: Antibacterial activity measured as mouse protection against Streptococcus pyogenes C 203 after subcutaneous administration. Particulars: for ED50: Streptococcus pyogenes, C 203, sc, read-out: PD50.
[6] abbreviates: Enterobacter cloacae, read-out: MIC.
The mark [7] stands for this setting: Providencia rettgeri, read-out: MIC.
Where [8] appears, read: Streptococcus pyogenes, read-out: MIC.
[9] abbreviates: Pseudomonas aeruginosa, read-out: MIC.
[10] abbreviates: Klebsiella pneumoniae, read-out: MIC.
The mark [11] stands for this setting: Staphylococcus aureus, read-out: MIC.
Setting [12] is: Enterococcus faecalis, read-out: MIC.
The mark [13] stands for this setting: Escherichia coli, read-out: MIC.
[14] abbreviates: Streptococcus pneumoniae, read-out: MIC.

≈ marks a conversion by molar mass, not a printed value.

Consider `CC(N)C1CCN(c2c(F)cc3c(=O)c(C(=O)O)cn(C4CC4)c3c2C(F)(F)F)C1` (stereo in doubt; 36F-R,R), for which the MIC amounted to 0.1 µg/mL (≈ 0.234 µM) in the assay on Streptococcus pyogenes [1]; 6.3 µg/mL (≈ 14.7 µM) in the assay with Pseudomonas aeruginosa; 0.8 µg/mL (≈ 1.87 µM) against Klebsiella pneumoniae; 0.1 µg/mL (≈ 0.234 µM) against Staphylococcus aureus [3]; 0.2 µg/mL (≈ 0.468 µM) in the assay on Enterococcus faecalis; 0.4 µg/mL (≈ 0.936 µM) in the assay with Enterobacter cloacae (setting [6]). Further, the MIC stood at 0.8 µg/mL (≈ 1.87 µM) against Escherichia coli, 0.1 µg/mL (≈ 0.234 µM) with Streptococcus pneumoniae, 0.8 µg/mL (≈ 1.87 µM) in the assay with Providencia rettgeri (setting [7]) and 0.025 µg/mL (≈ 0.0585 µM) in the assay with Staphylococcus aureus [4]. Also, the PD50 in the assay with Streptococcus pyogenes [2] is 3 mg/kg; in the assay with Streptococcus pyogenes [5], 2 mg/kg.
Take `CCN[C@H](C)[C@@H]1CCN(c2cc3c(cc2F)c(=O)c(C(=O)O)cn3C2CC2)C1`: the MIC came out at 0.05 µg/mL (≈ 0.129 µM) with Streptococcus pyogenes [1] (setting [8]); 6.3 µg/mL (≈ 16.3 µM) in the assay with Pseudomonas aeruginosa (setting [9]); 0.4 µg/mL (≈ 1.03 µM) with Klebsiella pneumoniae (setting [10]); 0.1 µg/mL (≈ 0.258 µM) in the assay on Staphylococcus aureus [3] (setting [11]); 0.1 µg/mL (≈ 0.258 µM) in the assay on Enterococcus faecalis (setting [12]); 0.2 µg/mL (≈ 0.516 µM) with Enterobacter cloacae (setting [6]). In addition, the MIC with Escherichia coli (setting [13]) came out at 0.2 µg/mL (≈ 0.516 µM); in the assay on Streptococcus pneumoniae (setting [14]), 0.05 µg/mL (≈ 0.129 µM); in the assay on Providencia rettgeri (setting [7]) it was 0.8 µg/mL (≈ 2.06 µM); in the assay with Staphylococcus aureus [4] (setting [11]) it was 0.025 µg/mL (≈ 0.0645 µM).
In the case of `CCN[C@@H](C)[C@@H]1CCN(c2c(F)c(N)c3c(=O)c(C(=O)O)cn(C4CC4)c3c2F)C1` (stereo in doubt; 32H-S,R), the MIC with Streptococcus pyogenes [1] came to 0.013 µg/mL (≈ 0.0309 µM); in the assay with Pseudomonas aeruginosa, 0.8 µg/mL (≈ 1.9 µM); in the assay on Klebsiella pneumoniae, 0.1 µg/mL (≈ 0.238 µM); against Staphylococcus aureus [3], 0.013 µg/mL (≈ 0.0309 µM); against Enterococcus faecalis it was 0.025 µg/mL (≈ 0.0595 µM); against Enterobacter cloacae, 0.1 µg/mL (≈ 0.238 µM). In addition, the MIC with Escherichia coli amounted to 0.1 µg/mL (≈ 0.238 µM); in the assay on Streptococcus pneumoniae it was 0.013 µg/mL (≈ 0.0309 µM); in the assay with Providencia rettgeri it was 0.4 µg/mL (≈ 0.951 µM); with Staphylococcus aureus [4] it was 0.003 µg/mL (≈ 0.00714 µM). The PD50 in the assay with Streptococcus pyogenes [2] turned out to be 6 mg/kg; with Streptococcus pyogenes [5] it was 3 mg/kg.
For the compound `CCN[C@@H](C)[C@@H]1CCN(c2c(F)c(N)c3c(=O)c(C(=O)O)cn(C4CC4)c3c2F)C1` (stereo in doubt; 32H-S,S), the MIC with Streptococcus pyogenes [1] amounted to 0.2 µg/mL (≈ 0.476 µM); against Pseudomonas aeruginosa, 3.1 µg/mL (≈ 7.37 µM); with Klebsiella pneumoniae it was 0.4 µg/mL (≈ 0.951 µM); in the assay with Staphylococcus aureus [3], 0.1 µg/mL (≈ 0.238 µM); against Enterococcus faecalis, 0.2 µg/mL (≈ 0.476 µM); against Enterobacter cloacae, 0.4 µg/mL (≈ 0.951 µM). Also, the MIC in the assay on Escherichia coli (setting [13]) worked out at 0.2 µg/mL (≈ 0.476 µM); with Streptococcus pneumoniae it was 0.05 µg/mL (≈ 0.119 µM); in the assay on Providencia rettgeri, 1.6 µg/mL (≈ 3.81 µM); with Staphylococcus aureus [4], 0.05 µg/mL (≈ 0.119 µM). Further, the values for the PD50 in the assay with Streptococcus pyogenes [2] and with Streptococcus pyogenes [5] were 13 mg/kg and 9 mg/kg, respectively.
In the case of `C[C@@H](N)[C@@H]1CCN(c2nc3c(cc2F)c(=O)c(C(=O)O)cn3-c2ccc(F)cc2F)C1`, the MIC in the assay with Streptococcus pyogenes [1] (setting [8]) was 0.05 µg/mL (≈ 0.116 µM); in the assay with Pseudomonas aeruginosa (setting [9]) it was 1.6 µg/mL (≈ 3.7 µM); in the assay on Klebsiella pneumoniae (setting [10]) it was 0.2 µg/mL (≈ 0.463 µM); in the assay with Staphylococcus aureus [3] (setting [11]), 0.1 µg/mL (≈ 0.231 µM); in the assay with Enterococcus faecalis (setting [12]) it was 0.1 µg/mL (≈ 0.231 µM); with Enterobacter cloacae (setting [6]) it was 0.1 µg/mL (≈ 0.231 µM). Besides, the MIC in the assay on Escherichia coli (setting [13]) is 0.1 µg/mL (≈ 0.231 µM); in the assay with Streptococcus pneumoniae (setting [14]), 0.1 µg/mL (≈ 0.231 µM); in the assay on Providencia rettgeri (setting [7]), 0.4 µg/mL (≈ 0.925 µM); in the assay on Staphylococcus aureus [4] (setting [11]), 0.025 µg/mL (≈ 0.0578 µM).
In the case of `CN[C@H](C)[C@H]1CCN(c2c(F)c(N)c3c(=O)c(C(=O)O)cn(C4CC4)c3c2F)C1`, the MIC against Streptococcus pyogenes [1] was determined as 0.2 µg/mL (≈ 0.492 µM); against Pseudomonas aeruginosa it was 3.1 µg/mL (≈ 7.63 µM); against Klebsiella pneumoniae it was 0.8 µg/mL (≈ 1.97 µM); against Staphylococcus aureus [3], 0.1 µg/mL (≈ 0.246 µM); against Enterococcus faecalis, 0.2 µg/mL (≈ 0.492 µM); in the assay with Enterobacter cloacae, 0.2 µg/mL (≈ 0.492 µM). Moreover, the MIC in the assay with Escherichia coli is 0.2 µg/mL (≈ 0.492 µM); with Streptococcus pneumoniae, 0.2 µg/mL (≈ 0.492 µM); in the assay on Providencia rettgeri, 0.8 µg/mL (≈ 1.97 µM); with Staphylococcus aureus [4] it was 0.05 µg/mL (≈ 0.123 µM). Further, the PD50 in the assay on Streptococcus pyogenes [2] and with Streptococcus pyogenes [5] was 13 mg/kg in each case.
As to `CCN[C@H](C)[C@@H]1CCN(c2c(F)cc3c(=O)c(C(=O)O)cn(C4CC4)c3c2C(F)(F)F)C1`, the MIC with Streptococcus pyogenes [1] (setting [8]) is 0.1 µg/mL (≈ 0.22 µM); in the assay on Pseudomonas aeruginosa (setting [9]), 6.3 µg/mL (≈ 13.8 µM); in the assay with Klebsiella pneumoniae (setting [10]), 1.6 µg/mL (≈ 3.51 µM); in the assay on Staphylococcus aureus [3] (setting [11]), 0.05 µg/mL (≈ 0.11 µM); with Enterococcus faecalis (setting [12]) it was 0.1 µg/mL (≈ 0.22 µM); with Enterobacter cloacae (setting [6]), 1.6 µg/mL (≈ 3.51 µM). The MIC in the assay with Escherichia coli (setting [13]) worked out at 0.8 µg/mL (≈ 1.76 µM); in the assay with Streptococcus pneumoniae (setting [14]), 0.05 µg/mL (≈ 0.11 µM); in the assay on Providencia rettgeri (setting [7]) it was 3.1 µg/mL (≈ 6.81 µM); in the assay on Staphylococcus aureus [4] (setting [11]), 0.05 µg/mL (≈ 0.11 µM). The ED50 was 2 mg/kg in the assay on Streptococcus pyogenes [2] and 0.8 mg/kg in the assay on Streptococcus pyogenes [5].
For the compound `CCN[C@H](C)[C@@H]1CCN(c2nc3c(cc2F)c(=O)c(C(=O)O)cn3-c2ccc(F)cc2F)C1`, the minimal inhibitory concentration (MIC) in the assay on Streptococcus pyogenes [1] (setting [8]) is 0.2 µg/mL (≈ 0.434 µM); with Pseudomonas aeruginosa (setting [9]) it was 3.1 µg/mL (≈ 6.73 µM); with Klebsiella pneumoniae (setting [10]), 1.6 µg/mL (≈ 3.47 µM); with Staphylococcus aureus [3] (setting [11]), 0.2 µg/mL (≈ 0.434 µM); in the assay with Enterococcus faecalis (setting [12]), 0.4 µg/mL (≈ 0.869 µM); in the assay with Enterobacter cloacae (setting [6]), 0.8 µg/mL (≈ 1.74 µM). The MIC with Escherichia coli (setting [13]) amounted to 0.8 µg/mL (≈ 1.74 µM); in the assay on Streptococcus pneumoniae (setting [14]), 0.2 µg/mL (≈ 0.434 µM); in the assay with Providencia rettgeri (setting [7]), 3.1 µg/mL (≈ 6.73 µM); in the assay on Staphylococcus aureus [4] (setting [11]), 0.05 µg/mL (≈ 0.109 µM). For the same compound, the ED50 with Streptococcus pyogenes [2] was determined as 10 mg/kg; in the assay with Streptococcus pyogenes [5] it was 6 mg/kg.

The MIC is the lowest concentration found to suppress growth.

The record behind these values is ChEMBL document CHEMBL1126988, “Quinolone antibacterials containing the new 7-[3-(1-aminoethyl)-1- pyrrolidinyl] side chain: the effects of the 1-aminoethyl moiety and its stereochemical configurations on potency and in vivo efficacy” (J Med Chem, 1993).
